Hits are enriched below; roughly 3.1% of the tested compounds scored in any of these assays.
CSN inh = CSN deneddylation inhibition; Q92905; Purified CSN, SCF-Nedd8-OG deneddylation, fluorescence polarization; inhibition, % at 12.5 µM; 0.38% of 360,000 active; AID 651999;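 active = pattern-corrected inhibition above about 35%, with an unprinted fluorescence ratio check between 0.5 and 1.5, limit read from the data, passing the limit was not always enough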
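Test system: purified human Csn5 enzyme expressed in HEK293T cells. Amount: 0.24 nM enzyme. Reagent: SCFSkp2-Nedd8OG substrate at 10 nM final. Schedule: 90 min incubation of compound, enzyme and substrate at room temperature. Detection: fluorescence polarization. Read-out: % inhibition of substrate cleavage by Csn5.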
ATG4B inh = ATG4B (human) cysteine protease inhibition | AID 504462 | inhibition, % at 8.33 µM | Q9Y4P1 | 0.51% of 340,000 active | ATG4B cleavage of LC3-PLA2, NBD-HPC fluorescence, 1 h; in the data active = inhibition above about 40%
UHRF1 MBD2 ctr = UHRF1 methyl-DNA binding inhibition; Q96T88; UHRF1 binding to methylated oligo, TR-FRET; inhibition, % at 4.4 µM; 0.75% of 370,000 active;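 also: UHRF1 SRA domain binding a hemimethylated CpG hairpin DNA probe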
Target sequence (Q96T88 whole entry, looked up, the tested form may be a part): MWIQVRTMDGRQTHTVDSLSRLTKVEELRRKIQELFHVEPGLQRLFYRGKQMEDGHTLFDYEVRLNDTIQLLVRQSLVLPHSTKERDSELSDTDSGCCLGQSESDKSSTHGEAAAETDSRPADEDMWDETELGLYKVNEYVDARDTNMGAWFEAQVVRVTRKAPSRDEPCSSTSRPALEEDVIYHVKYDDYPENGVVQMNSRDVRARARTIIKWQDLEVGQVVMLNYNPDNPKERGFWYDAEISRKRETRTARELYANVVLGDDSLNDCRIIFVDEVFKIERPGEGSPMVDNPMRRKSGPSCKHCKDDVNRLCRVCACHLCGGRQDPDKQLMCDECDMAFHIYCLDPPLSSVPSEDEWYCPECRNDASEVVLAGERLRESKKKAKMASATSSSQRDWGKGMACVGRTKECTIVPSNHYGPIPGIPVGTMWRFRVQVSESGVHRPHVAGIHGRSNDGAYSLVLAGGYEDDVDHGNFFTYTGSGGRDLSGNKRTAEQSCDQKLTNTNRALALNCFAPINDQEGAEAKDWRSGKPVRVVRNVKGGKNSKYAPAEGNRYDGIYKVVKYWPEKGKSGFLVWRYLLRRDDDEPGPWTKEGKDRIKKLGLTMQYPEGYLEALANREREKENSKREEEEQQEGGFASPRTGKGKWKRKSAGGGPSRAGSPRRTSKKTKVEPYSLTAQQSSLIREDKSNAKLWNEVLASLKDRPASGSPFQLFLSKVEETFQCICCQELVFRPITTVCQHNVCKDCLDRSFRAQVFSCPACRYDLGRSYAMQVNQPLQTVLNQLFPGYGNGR
MBD2 inh = blocks human MBD2 binding to methylated DNA; inhibition, % at 4.4 µM; TR-FRET, MBD2 binding to methylated oligonucleotide; Q9UBB5; 0.31% of 370,000 active; in the data active = inhibition above about 13%
rCAG RNA binder = binds r(CAG) RNA repeats; r(CAG) RNA repeat, TO-PRO-1 dye displacement fluorescence; inhibition, % at 3 µM; 1.3% of 370,000 active; AID 651821;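 active = inhibition above the plate cutoff, the mean of all test compounds on that plate plus 3 SD, cut at about 35% in these data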;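 also: higher means more dye released from RNA so lower well fluorescence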
LEDGF integ inh = blocks HIV-1 LEDGF/p75-dependent DNA integration | 0.64% of 370,000 active | AID 743269 | TR-FRET IN-LEDGF/p75 DNA integration, Eu/Cy5 | inhibition, % at 3.7 µM;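 active = inhibition above the screen-wide mean plus 3 SD, cut at about 13% in these data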;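 also: signal is the Cy5 over europium emission ratio at 671 and 618 nm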
UHRF1 ctr MBD2 = counter-screen for MBD2 inhibitors: human UHRF1 methylated DNA binding inhibitors | shares compounds with MBD2 inh | UHRF1 binding to methylated oligonucleotide, TR-FRET | inhibition, % at 4.4 µM | 25% of 1,000 active | AID 720530;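 also: UHRF1 SRA domain binding a labeled hemimethylated CpG hairpin DNA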
MBD2 DBD conf = MBD2-DBD methyl-DNA binding inhibition, TR-FRET confirmation; shares compounds with MBD2 inh; TR-FRET MBD2-DBD binding to methylated oligonucleotide; inhibition, % at 4.4 µM; 26% of 1,000 active; AID 720531; in the data active = inhibition above about 14%
Of the large screens only hits and unclear results are named; the others gave an inactive call (follow-up assays come after a bar, where shown); ! = not active in a repeat. Rule as the data show it, unless noted: active = inhibition above about 21%; inactive = the rest.

COc1ccc(-c2cc(-c3ccccc3)c(C#N)c(=S)[nH]2)cc1	MBD2 inh 21.1 | UHRF1 ctr MBD2 inactive | MBD2 DBD conf inactive
NNC(=O)Cn1c2ccccc2c2ccccc21	MBD2 inh 13.8 | UHRF1 ctr MBD2 inactive | MBD2 DBD conf inactive
CC(C)CN1C(=O)C[C@@]2(C(=O)N(C)c3ccc(NS(=O)(=O)C4CC4)cc32)C1c1ccccc1 (stereo partly specified)	MBD2 inh 15.2 (no result: CSN inh, ATG4B inh) | UHRF1 ctr MBD2 inactive | MBD2 DBD conf inactive
CC(=O)Nc1sc2c(c1-c1nc3ccccc3s1)CCN(C)C2	MBD2 inh 28.4 (no result: CSN inh, ATG4B inh, rCAG RNA binder) | UHRF1 ctr MBD2 inactive | MBD2 DBD conf 41.6
O=C(O)CCc1ccc(-c2cccs2)n1CC(=O)Nc1ccccc1C(F)(F)F	MBD2 inh 27.6 | UHRF1 ctr MBD2 inactive | MBD2 DBD conf inactive
N#C/C(=C/c1cc(Cl)c(O)c(Cl)c1)C(=O)N1CCCCC1	none
O=S1(=O)c2c(NCc3ccco3)cccc2Oc2ccccc2CN1Cc1cn(Cc2cccc(F)c2)nn1	none (no result: CSN inh, ATG4B inh)
COc1ccccc1NC(=O)Nc1ccc(CC#N)cc1	MBD2 inh 60.4 | UHRF1 ctr MBD2 inactive | MBD2 DBD conf inactive
CCOc1ccc(-n2c(SCC(=O)Nc3ccc4cn[nH]c4c3)nnc2-c2ccc(C(C)(C)C)cc2)cc1	none (no result: CSN inh, ATG4B inh)
CCCC(=O)Nc1c2c(nc3ccccc13)N(c1ccccc1)CC2	none (no result: UHRF1 MBD2 ctr, MBD2 inh, rCAG RNA binder, LEDGF integ inh)
COc1ccccc1C=NNC(=O)NN=Cc1ccccc1OC	none
O=C(c1ccco1)N1CCN(C(=O)C2CCCN(S(=O)(=O)Cc3ccccc3)C2)CC1 (stereo unspecified)	none
CC(=O)Nc1sc2c(c1-c1nc3ccccc3s1)CCCN(C(C)C)C2	UHRF1 MBD2 ctr 27.8, MBD2 inh 50.2 (no result: CSN inh, ATG4B inh, rCAG RNA binder) | UHRF1 ctr MBD2 35.1 | MBD2 DBD conf 54.6
O=C(Nc1nnc(SCC(=O)N2CCCCC2)s1)c1c(F)cccc1F	MBD2 inh 32.9 | UHRF1 ctr MBD2 inactive | MBD2 DBD conf inactive
Cc1cc(C)c2c(n1)sc1c(O)cc(=O)[nH]c12	none
Cc1ccc(-c2nn3c(C)nnc3s2)cc1NC(=O)c1ccc(-c2cccc(Cl)c2)o1	none
CCN(C[C@H]1N[C@@](C)(C(=O)OC)[C@H]2C(=O)N(C)C(=O)[C@@H]12)C(=O)Nc1ccc(C(F)(F)F)cc1	UHRF1 MBD2 ctr 21.6, MBD2 inh 14.8 | UHRF1 ctr MBD2 inactive | MBD2 DBD conf inactive
COc1ccc(CCNC(=O)c2cc(-c3ccco3)nc3ccccc23)cc1	UHRF1 MBD2 ctr 21.1, MBD2 inh 16.9 (no result: CSN inh) | UHRF1 ctr MBD2 inactive | MBD2 DBD conf inactive
S=C(NCc1ccc(Cl)cc1)Nc1ccccc1Cl	none
COc1ccccc1-c1nnc2n1N=C(c1ccc3c(c1)OCO3)CS2	none (no result: CSN inh, ATG4B inh)
CC(=O)Nc1sc2c(c1-c1nc3ccccc3s1)CN(C(C)C)C2	MBD2 inh 14.1 (no result: CSN inh, ATG4B inh, rCAG RNA binder) | UHRF1 ctr MBD2 inactive | MBD2 DBD conf 28.5
CC(=O)Nc1sc2c(c1-c1nc3ccccc3s1)CN(C(C)C)CC2	MBD2 inh 36.1 | UHRF1 ctr MBD2 24.1 | MBD2 DBD conf 57.0
COc1cccc(CNC(=O)C2CCCN(c3ncccn3)C2)c1OC (stereo unspecified)	none (no result: CSN inh, ATG4B inh)
CC(C)CC1Nc2ncnc(N3CCOCC3)c2N(Cc2ccc(Cl)cc2)C1=O (stereo unspecified)	UHRF1 MBD2 ctr 23.6!, MBD2 inh 20.6! | UHRF1 ctr MBD2 inactive | MBD2 DBD conf inactive
COc1cc2cc(C(=O)N(C)C3CCS(=O)(=O)C3)[nH]c2cc1OC (stereo unspecified)	MBD2 inh 15.4 | UHRF1 ctr MBD2 inactive | MBD2 DBD conf inactive
COc1cccc(Cn2cc(COC(=O)N3CCCC3)nn2)c1	none (no result: CSN inh, ATG4B inh)
CN(C)CCNC(=O)C1CCCNC1=O (stereo unspecified)	none
CCN(c1ccccc1)S(=O)(=O)c1cccc(C(=O)NCC2(N(C)C)CCCCC2)c1	MBD2 inh 22.7 | UHRF1 ctr MBD2 inactive | MBD2 DBD conf inactive
